According to ChEMBL document CHEMBL3120098, “Structure-activity relationship (SAR) optimization of 6-(indol-2-yl)pyridine-3-sulfonamides: identification of potent, selective, and orally bioavailable small molecules targeting hepatitis C (HCV) NS4B” (J Med Chem, 2014):

Key:
[1] = Ratio of EC50 for HCV1b Con1 to plasma concentration in beagle dog at 5 mg/kg, po after 8 hrs
[2] = (§1) Oral bioavailability in beagle dog at 5 mg/kg; type: ADME, organism-based, Canis lupus familiaris; details: beagle, in vivo
[3] = Clearance in Sprague-Dawley rat at 6 mg/kg, iv; type: ADME, organism-based; set-up: dose 6 mg/kg, route intravenous; details: in vivo
[4] = Terminal half life in cynomolgus monkey at 2.5 mg/kg, iv; type: ADME, organism-based, Macaca fascicularis; set-up: dose 2.5 mg/kg, route intravenous; details: in vivo, read-out: beta t1/2 (converted)
[5] = organism: Rattus norvegicus; assay: Drug metabolism in bile duct cannulated rat assessed as 6-(3-cyano-5-fluoro-6-(1-hydroxyethyl)-1-(pyrimidin-2-yl)-1H-indol-2-yl)pyridine-3-sulfonamide level in plasma; type: ADME, organism-based
[6] = Ratio of EC50 for HCV1b Con1 to plasma concentration in Sprague-Dawley rat at 10 mg/kg, po after 6 hrs
[7] = system: Hepatocyte; assay: Induction of CYP3A4 mRNA expression in human hepatocytes at 5 uM relative to rifampicin; type: ADME, cell-based
Summary of the method: (§2)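 Cryopreserved cultured human hepatocytes incubated 3 days with compound at several concentrations; CYP3A4 enzyme activity and mRNA expression measured, expressed as percent induction relative to rifampicin.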

[8] = Volume of distribution at steady state in cynomolgus monkey at 2.5 mg/kg, iv and 5 mg/kg, po; type: ADME, organism-based, Macaca fascicularis; details: in vivo, read-out: Vdss
[9] = AUC (0 to infinity) in cynomolgus monkey at 5 mg/kg, po; type: ADME, organism-based, Macaca fascicularis; set-up: time infinity, dose 5 mg/kg, route oral; details: plasma
[10] = Clearance in beagle dog at 2.5 mg/kg, iv; type: ADME, organism-based, Canis lupus familiaris; set-up: dose 2.5 mg/kg, route intravenous; details: in vivo
[11] = Ratio of drug level in liver to plasma in Sprague-Dawley rat at 10 mg/kg, po after 6 hrs; type: ADME, organism-based; set-up: dose 10 mg/kg, route oral
Summary of the method: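 Male Sprague-Dawley rats, 10 mg/kg PO suspension in 0.4% hydroxypropyl methylcellulose; liver and plasma drug levels measured at 6 h, expressed as liver/plasma ratio.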

[12] = Terminal half life in Sprague-Dawley rat at 6 mg/kg, iv; type: ADME, organism-based; set-up: dose 6 mg/kg, route intravenous; details: in vivo, read-out: beta t1/2 (converted)
[13] = organism: Rattus norvegicus; assay: Drug metabolism in bile duct cannulated rat assessed as 6-(3-cyano-6-ethyl-5-fluoro-1-(pyrimidin-2-yl)-1H-indol-2-yl)pyridine-3-sulfonamide level in plasma; type: ADME, organism-based
[14] = Cmax in Sprague-Dawley rat at 10 mg/kg, po; type: ADME, organism-based; set-up: dose 10 mg/kg, route oral; details: in vivo
[15] = AUC (0 to 6 hrs) in Sprague-Dawley rat at 10 mg/kg, po; type: ADME, organism-based; set-up: time < 6 hr, dose 10 mg/kg, route oral; details: plasma
[16] = Cmax in cynomolgus monkey at 5 mg/kg, po; type: ADME, organism-based, Macaca fascicularis; set-up: dose 5 mg/kg, route oral; details: in vivo
[17] = Oral bioavailability in Sprague-Dawley rat at 10 mg/kg; type: ADME, organism-based; details: in vivo
[18] = Volume of distribution at steady state in Sprague-Dawley rat at 6 mg/kg, iv and 10 mg/kg, po; type: ADME, organism-based; details: in vivo, read-out: Vdss
[19] = (§3) AUC (0 to infinity) in beagle dog at 5 mg/kg, po; type: ADME, organism-based, Canis lupus familiaris, Plasma; set-up: dose 5 mg/kg, route oral, time infinity; details: beagle, plasma
[20] = biological target: T1, Cytochrome P450 3A4 (Homo sapiens, UniProt P08684); assay: Induction of CYP3A4 activity in human hepatocytes at 3 uM relative to rifampicin; type: ADME, cell-based, Hepatocyte; summary of the method: as §2
T1 sequence (P08684 whole entry): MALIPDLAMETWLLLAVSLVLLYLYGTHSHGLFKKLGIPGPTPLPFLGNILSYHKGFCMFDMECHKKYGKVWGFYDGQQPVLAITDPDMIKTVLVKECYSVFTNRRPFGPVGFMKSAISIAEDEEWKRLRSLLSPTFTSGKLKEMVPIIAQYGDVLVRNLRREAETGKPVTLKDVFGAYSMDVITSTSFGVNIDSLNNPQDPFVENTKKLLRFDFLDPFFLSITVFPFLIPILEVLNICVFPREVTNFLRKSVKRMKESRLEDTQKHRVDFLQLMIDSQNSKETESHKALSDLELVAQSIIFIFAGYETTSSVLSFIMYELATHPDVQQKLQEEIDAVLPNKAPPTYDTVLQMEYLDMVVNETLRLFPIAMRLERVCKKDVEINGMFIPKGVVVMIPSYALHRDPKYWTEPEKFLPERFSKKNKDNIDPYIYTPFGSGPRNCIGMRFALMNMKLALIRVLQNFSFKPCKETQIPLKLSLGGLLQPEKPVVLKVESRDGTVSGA

[21] = system: Rhesus monkey; assay: Drug metabolism in bile duct cannulated monkey assessed as GSH adduct formation; type: ADME, organism-based, Macaca mulatta; details: in vivo
[22] = biological target: Cytochrome P450 2C9 (Homo sapiens, UniProt P11712); assay: Inhibition of CYP2C9 in human liver microsomes; type: ADME
Chain of Cytochrome P450 2C9 (P11712 whole entry): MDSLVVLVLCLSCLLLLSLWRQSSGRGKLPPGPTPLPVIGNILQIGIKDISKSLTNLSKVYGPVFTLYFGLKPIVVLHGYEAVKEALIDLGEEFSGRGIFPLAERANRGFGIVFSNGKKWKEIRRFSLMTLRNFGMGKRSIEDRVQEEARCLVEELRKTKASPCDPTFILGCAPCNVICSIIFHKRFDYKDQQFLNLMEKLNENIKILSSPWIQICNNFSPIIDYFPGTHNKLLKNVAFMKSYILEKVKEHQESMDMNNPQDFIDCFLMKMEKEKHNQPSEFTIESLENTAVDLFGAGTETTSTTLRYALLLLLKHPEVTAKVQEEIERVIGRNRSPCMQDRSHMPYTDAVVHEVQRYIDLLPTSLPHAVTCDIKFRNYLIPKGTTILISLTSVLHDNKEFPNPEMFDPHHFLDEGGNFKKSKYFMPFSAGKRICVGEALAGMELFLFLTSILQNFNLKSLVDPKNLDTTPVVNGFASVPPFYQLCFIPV

[23] = system: Pregnane X receptor (Homo sapiens); assay: Activation of PXR (unknown origin) at 10 uM by reporter gene assay
[24] = Volume of distribution at steady state in beagle dog at 2.5 mg/kg, iv and 5 mg/kg, po; type: ADME, organism-based, Canis lupus familiaris; details: in vivo, read-out: Vdss
[25] = AUC (0 to infinity) in Sprague-Dawley rat at 10 mg/kg, po; type: ADME, organism-based; set-up: time infinity, dose 10 mg/kg, route oral; details: plasma
[26] = biological target: Cytochrome P450 2D6 (Homo sapiens, UniProt P10635); assay: Inhibition of CYP2D6 in human liver microsomes; type: ADME
Chain of Cytochrome P450 2D6 (P10635 whole entry): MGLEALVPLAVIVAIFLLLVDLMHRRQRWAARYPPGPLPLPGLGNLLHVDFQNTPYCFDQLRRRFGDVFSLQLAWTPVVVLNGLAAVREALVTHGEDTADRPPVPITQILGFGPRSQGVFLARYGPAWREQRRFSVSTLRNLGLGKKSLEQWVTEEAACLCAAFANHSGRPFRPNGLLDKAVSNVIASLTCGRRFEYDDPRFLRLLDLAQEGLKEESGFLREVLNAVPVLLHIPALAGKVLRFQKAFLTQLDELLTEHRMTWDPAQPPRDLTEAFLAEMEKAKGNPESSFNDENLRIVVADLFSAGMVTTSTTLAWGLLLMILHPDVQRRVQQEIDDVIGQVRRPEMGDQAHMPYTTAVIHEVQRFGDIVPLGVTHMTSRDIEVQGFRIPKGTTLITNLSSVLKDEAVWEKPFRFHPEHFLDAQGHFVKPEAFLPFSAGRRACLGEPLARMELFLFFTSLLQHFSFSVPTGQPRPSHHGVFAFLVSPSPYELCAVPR

[27] = Terminal half life in beagle dog at 2.5 mg/kg, iv; type: ADME, organism-based, Canis lupus familiaris; set-up: dose 2.5 mg/kg, route intravenous; details: in vivo, read-out: beta t1/2 (converted)
[28] = system: Hepatitis C virus; assay: Antiviral activity against HCV1a H77S assessed as inhibition of viral replication; type: functional, organism-based, Hepacivirus hominis; details: genotype 1a H77S
[29] = biological target: T1, Cytochrome P450 3A4; assay: Induction of CYP3A4 activity in human hepatocytes at 5 uM relative to rifampicin; type: ADME, cell-based, Hepatocyte; summary of the method: as §2
[30] = Cmax in beagle dog at 5 mg/kg, po; type: ADME, organism-based, Canis lupus familiaris; set-up: dose 5 mg/kg, route oral; details: in vivo
[31] = Clearance in cynomolgus monkey at 2.5 mg/kg, iv; type: ADME, organism-based, Macaca fascicularis; set-up: dose 2.5 mg/kg, route intravenous; details: in vivo
[32] = Ratio of EC50 for HCV1b Con1 to plasma concentration in cynomolgus monkey at 5 mg/kg, po after 8 hrs
[33] = organism: Rattus norvegicus; assay: Drug metabolism in bile duct cannulated rat assessed as 6-(3-cyano-5-fluoro-6-(1-hydroxyethyl)-1-(pyrimidin-2-yl)-1H-indol-2-yl)-N-((S)-1,1,1-trifluoropropan-2-yl)pyridine-3-sulfonamide level in plasma; type: ADME, organism-based
[34] = organism: Canis familiaris; assay: Drug metabolism in bile duct cannulated dog assessed as GSH adduct formation; type: ADME, organism-based, Canis lupus familiaris; details: in vivo
[35] = system: Hepatitis C virus; assay: Antiviral activity against HCV1b Con1 infected in human HuH7 cells assessed as inhibition of viral RNA replication by RT-PCR analysis; type: functional, organism-based, Hepacivirus hominis; details: isolate Con1, Huh-7
[36] = Ratio of EC50 for HCV1b Con1 to plasma concentration in Sprague-Dawley rat at 10 mg/kg, po after 8 hrs
[37] = system: Rattus norvegicus; assay: Toxicity in rat up to 2000 mg/kg/day; type: organism-based; details: in vivo
Summary of the method: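 Non-GLP 14-day rat safety study with daily dosing up to 2000 mg/kg/day.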

[38] = system: Hepatocyte; assay: Induction of CYP3A4 mRNA expression in human hepatocytes at 3 uM relative to rifampicin; type: ADME, cell-based; summary of the method: as §2
[39] = Oral bioavailability in cynomolgus monkey at 5 mg/kg; type: ADME, organism-based, Macaca fascicularis; details: in vivo
[40] = biological target: T1, Cytochrome P450 3A4; assay: Inhibition of CYP3A4 in human liver microsomes; type: ADME
[41] = Toxicity in human HuH7 cells assessed as effect on GAPDH mRNA level; type: cell-based, Huh-7
Summary of the method: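 Run in parallel with replicon assay in Con1 replicon Huh-7 cells (0.5% DMSO, 37 °C); endogenous GAPDH mRNA quantified by TaqMan RT-PCR; highest concentration tested 10000 nM.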

[42] = system: Canis familiaris; assay: as §1; type: ADME, organism-based, Canis lupus familiaris; details: in vivo
[43] = system: Canis familiaris; assay: as §3; type: ADME, organism-based, Canis lupus familiaris, Plasma; set-up: dose 5 mg/kg, route oral, time infinity; details: in vivo
[44] = system: Rattus norvegicus; assay: Drug metabolism in bile duct cannulated rat assessed as 6-(3-cyano-1-cyclobutyl-6-(difluoromethoxy)-5-fluoro-1H-indol-2-yl)pyridine-3-sulfonamide formation in plasma at 5 mg/kg; type: ADME, organism-based; set-up: dose 5 mg/kg; details: in vivo

Structure (SMILES): CCc1cc2c(cc1F)c(C#N)c(-c1ccc(S(=O)(=O)N[C@@H](C)C(F)(F)F)cn1)n2-c1ncccn1
- Ratio [1]: 460
- bioavailability [2]: 78%
- clearance [3]: 10.1 mL/min/kg
- half-life [4]: 8 h
- Drug metabolism [5]: Active
- Ratio [6]: 342
- Activity [7]: 15.4%
- Vd [8]: 3.8 L/kg
- AUC(0-inf) [9]: 3.1 µM·h
- clearance [10]: 4.6 mL/min/kg
- Kp at 6 h [11]: 25
- half-life [12]: 7.5 h
- Drug metabolism [13]: Active
- Cmax [14]: 2400 nM
- AUC(0-t) at 6 h [15]: 8.16 µM·h
- Cmax [16]: 540 nM
- bioavailability [17]: 62%
- Vd [18]: 3.9 L/kg
- AUC(0-inf) [19]: 29 µM·h
- Activity [20]: 6%
- Drug metabolism [21]: Not Active
- IC50 [22]: > 10 µM
- Activity [23]: 37%
- Vd [24]: 2.1 L/kg
- AUC(0-inf) [25]: 20 µM·h
- IC50 [26]: > 10 µM
- half-life [27]: 8.9 h
- EC50 [28]: 0.007 µM
- Activity [29]: 9%
- Cmax [30]: 4000 nM
- clearance [31]: 11 mL/min/kg
- Ratio [32]: 50
- Drug metabolism [33]: Active
- Drug metabolism [34]: Not Active
- EC50 [35]: 0.002 µM
- Ratio [36]: 325
- Activity [37]: Non-toxic
- Activity [38]: 9.8%
- bioavailability [39]: 18%
- IC50 [40]: > 10 µM
- IC50 [41]: > 10 µM

Structure (SMILES): C[C@H](NS(=O)(=O)c1ccc(-c2c(C#N)c3cc(F)c(OC(F)F)cc3n2C2CCC2)nc1)C(F)(F)F
- F [42]: 91%
- clearance [3]: 3 mL/min/kg
- half-life [4]: 22 h
- Ratio [6]: 277
- AUC(0-inf) [9]: 24.8 µM·h
- Kp at 6 h [11]: 11.4
- half-life [12]: 11 h
- AUC(0-t) at 6 h [15]: 13.4 µM·h
- bioavailability [17]: 49%
- AUC [43]: 24.79 µM·h
- Drug metabolism [44]: Active
- AUC(0-inf) [25]: 24.8 µM·h
- half-life [27]: 149 h
- clearance [31]: 2.2 mL/min/kg
- EC50 [35]: 0.007 µM
- bioavailability [39]: 35%
- IC50 [41]: 9.1 µM
